From ChEMBL document CHEMBL1122240, “Inhibition by carboxamides and sulfoxides of liver alcohol dehydrogenase and ethanol metabolism” (J Med Chem, 1983)

What was measured:
Alcohol dehydrogenase = Alcohol dehydrogenase (Equus caballus, UniProt P00327+P00328); assay: In vitro inhibition against horse liver alcohol dehydrogenase
[1] = target: T1, Alcohol dehydrogenase (Equus caballus) (UniProt P00327+P00328); assay: Slope inhibition constant was determined against horse liver alcohol dehydrogenase in presence of acetaldehyde
Method in brief: (§1)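 Purified horse liver enzyme, reverse reaction. Freshly distilled acetaldehyde was varied (1–5 mM; 0.4–2.0 mM in some runs) with 0.1 mM NADH and at least three inhibitor levels. Initial velocities were read as A340 change, 32 points per experiment, and inhibition constants were obtained from double-reciprocal fits.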

[2] = In vivo inhibition of ethanol metabolism following 1 mMol/Kg i.p.; details: ip
[3] = target: T1, Alcohol dehydrogenase (Equus caballus); assay: Intercept inhibition constant was determined against horse liver alcohol dehydrogenase in presence of ethanol
Method in brief: (§2)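 Purified horse liver enzyme with ethanol varied as substrate and NAD+ as coenzyme. At least three inhibitor concentrations were tested (e.g. 0–0.2 mM). Initial velocities were followed at 340 nm, 32 points in one experiment. Intercept and slope constants were derived from double-reciprocal plots fitted to uncompetitive or noncompetitive equations.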

[4] = Michaelis-Menten's constant was determined in vivo against rat liver alcohol dehydrogenase in presence of ethanol; assay type: organism-based
Method in brief: (§3)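 Fed male Sprague-Dawley rats (175–280 g) received inhibitor ip (0.1 M sulfoxide or ≤0.46 M amide in saline) at 0–1.0 mmol/kg. Ten minutes later ethanol (3.26 M) was given ip at 7.69, 10.9 or 19.6 mmol/kg. Tail blood was sampled over time and ethanol measured by GC against a tert-butyl alcohol internal standard. Rate was derived by Widmark's method.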

[5] = target: T1, Alcohol dehydrogenase (Equus caballus); assay: Slope inhibition constant was determined against horse liver alcohol dehydrogenase in presence of ethanol; method in brief: as §2
[6] = Intercept inhibition constant was determined in vitro against purified rat liver alcohol dehydrogenase in presence of ethanol
Method in brief: (§4)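 Rat liver enzyme partially purified by (NH4)2SO4 fractionation, DEAE-cellulose and Sephadex G-100. Assays ran in 83 mM potassium phosphate pH 7.3 with 40 mM KCl (μ 0.25) at 37.8 °C, with 0.5 mM NAD+, ethanol at 0.4–2 mM and inhibitor at 0–0.6 mM. Initial rates were read at 340 nm, 32 points per experiment.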

[7] = target: T1, Alcohol dehydrogenase (Equus caballus); assay: Intercept inhibition constant was determined against horse liver alcohol dehydrogenase in presence of acetaldehyde; method in brief: as §1
[8] = Intercept inhibition constant was determined in vivo against rat liver alcohol dehydrogenase in presence of ethanol; assay type: organism-based; method in brief: as §3
[9] = Slope inhibition constant was determined against purified rat liver alcohol dehydrogenase in presence of ethanol; method in brief: as §4
[10] = In vivo inhibition of ethanol metabolism following 1 mMol/Kg i.p.
[11] = Michaelis-Menten's constant was determined in vitro against purified rat liver alcohol dehydrogenase in presence of ethanol; method in brief: as §4
CC(C)CC(N)=O [12] = assay: (§5) Michaelis-Menten's constant was determined against horse liver alcohol dehydrogenase in presence of ethanol; details: Equus caballus; method in brief: as §2
[O-][S+]1CCCC1 [13] = as §5; details: Equus caballus; method in brief: as §2
CC(C)CC(N)=O [14] = assay: (§6) Michaelis-Menten's constant was determined against horse liver alcohol dehydrogenase in presence of acetaldehyde; details: Equus caballus; method in brief: as §1
[O-][S+]1CCCC1 [15] = as §6; details: Equus caballus; method in brief: as §1

Chain of Alcohol dehydrogenase (Equus caballus) (from UniProt P00327+P00328) (P00328 whole entry, looked up): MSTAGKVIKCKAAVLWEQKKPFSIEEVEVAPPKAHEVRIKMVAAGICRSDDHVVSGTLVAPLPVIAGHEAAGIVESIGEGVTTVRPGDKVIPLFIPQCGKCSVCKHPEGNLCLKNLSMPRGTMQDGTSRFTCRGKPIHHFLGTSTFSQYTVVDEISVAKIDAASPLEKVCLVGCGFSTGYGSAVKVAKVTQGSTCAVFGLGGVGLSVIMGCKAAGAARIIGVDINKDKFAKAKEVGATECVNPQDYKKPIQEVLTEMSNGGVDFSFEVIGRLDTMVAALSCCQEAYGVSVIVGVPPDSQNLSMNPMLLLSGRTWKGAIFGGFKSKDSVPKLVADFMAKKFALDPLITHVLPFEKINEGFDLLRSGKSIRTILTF
Chain of Alcohol dehydrogenase (Equus caballus) (from UniProt P00327+P00328) (P00327 whole entry, looked up): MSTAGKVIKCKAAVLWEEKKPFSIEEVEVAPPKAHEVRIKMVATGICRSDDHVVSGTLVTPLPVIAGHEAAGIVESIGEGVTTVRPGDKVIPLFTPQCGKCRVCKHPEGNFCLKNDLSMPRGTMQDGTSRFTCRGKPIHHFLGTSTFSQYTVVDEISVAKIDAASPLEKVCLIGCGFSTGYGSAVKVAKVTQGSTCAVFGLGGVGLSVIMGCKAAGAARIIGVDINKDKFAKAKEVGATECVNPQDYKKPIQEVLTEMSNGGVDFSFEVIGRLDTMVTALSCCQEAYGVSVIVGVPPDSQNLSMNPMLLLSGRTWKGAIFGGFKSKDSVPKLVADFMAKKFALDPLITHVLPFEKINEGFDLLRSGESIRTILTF

Ki (Alcohol dehydrogenase) [µM] | Compound | inhibition in vivo at 1000 µmol/kg [2] [%] | other results
500 | C=C[S+]([O-])c1ccccc1 (stereo unspecified) | – | –
20 | CC(C)CC(N)=O [ISOVALERAMIDE] | 78 | Kis [1]: 11 µM; Kii [3]: 20 µM; Km [4]: 1500 µM/kg; Kis [5]: 160 µM; Kii [6]: 20 µM; Kii [7]: 460 µM; Kii [8]: 180 µM/kg
500 | CC[S+](C)[O-] (stereo unspecified) | 16 | –
5300 | NC(=O)CCCl | 15 | –
12500 | CC[S+]([O-])c1ccccc1 (stereo unspecified) | – | –
10 | CCCCCCCCCCCCCC[S+](C)[O-] (stereo unspecified) | 15 | –
8500 | NC(=O)CCO | 15 | –
6800 | NC(=O)CCCO | 5 | –
9700 | O=C1CC[S+]([O-])CC1 | – | –
47 | CCCCCC[S+](C)[O-] (stereo unspecified) | 67 | –
2900 | CC(C)C(=O)NN | – | –
600 | COCC(N)=O [METHOXYACETAMIDE] | 18 | –
1100 | CC[S+]([O-])CC | – | –
220 | CC(C)C(N)=O [ISOBUTYRAMIDE] | 36 | –
430 | CC(C)CC[S+](C)[O-] (stereo unspecified) | 19 | –
5000 | C[S+]([O-])Cc1ccccc1 (stereo unspecified) | 13 | –
5800 | NC(=O)C(O)CCO (stereo unspecified) | – | –
150 | [O-][S+]1CCC1 | 25 | –
150 | CC(C)(C)CC(N)=O | 71 | –
340 | CC(C)C[S+](C)[O-] (stereo unspecified) | 14 | –

The next lines start with the compound.

Compound | Ki (Alcohol dehydrogenase) [µM] | inhibition in vivo at 1000 µmol/kg [2] [%] | other results
NC(N)=S [THIOUREA] | 42000 | – | –
NC(=O)C1CC1 [CYCLOPROPANECARBOXYLIC ACID AMIDE] | 790 | 29 | –
NC(=O)CCCCO | 4400 | 9 | –
[O-][S+]1CCNCC1 | 120000 | – | –
[O-][S+]1CCCC1 | 19 | – | Kis [1]: 11 µM; Kii [3]: 19 µM; Km [4]: 2000 µM/kg; Kis [9]: 230 µM; Kis [5]: 130 µM; inhibition [10]: 63%; Kii [6]: 200 µM; Kii [7]: 71 µM; Km [11]: 350 µM; Kii [8]: 340 µM/kg
NC(=O)CCCCCO | 1500 | 24 | –
O=C1CCCCN1 | 13000 | – | –
CCCCCCCCC(N)=O [NONANOAMIDE] | – | 15 | –
NC(=O)CSCC(N)=O | 36000 | 7 | –
C[S+]([O-])c1ccccc1 (stereo unspecified) [METHYLPHENYLSULFOXIDE] | 200 | 19 | –
[O-][S+]1CCOCC1 | 10600 | – | –
[O-][S+]1CCCCC1 | 480 | 21 | –
NC(=O)C(F)(F)C(F)(F)C(F)(F)F [HEPTAFLUOROBUTYRAMIDE] | 2000 | – | –
Alcohol dehydrogenase (Equus caballus) (from UniProt P00327+P00328) | – | – | Km (CC(C)CC(N)=O [12]): 900 µM; Km ([O-][S+]1CCCC1 [13]): 620 µM; Km (CC(C)CC(N)=O [14]): 150 µM; Km ([O-][S+]1CCCC1 [15]): 230 µM
NNC(N)=S [THIOSEMICARBAZIDE] | 1900 | – | –
CC(C)(Br)C(N)=O | – | 5 | –
